Consider 38 variants from the RNAGym collection of RNA variant scans (doi:10.1126/science.aae0568).

Fewer inactive variants are shown than the library holds.

First the molecules themselves.
B1: tRNA (parent)
chain: GUUCCGUUGGCGUAAUGGUAACGCGUCUCCCUCCUAAGGAGAAGACUGCGGGUUCGAGUCCCGUACGGAACG

The data set covers variants of B1. Put plainly: yeast fitness relative to wild type (ratio to wild type); higher = fitter; tRNA-Arg(CCU), competitive growth, 37 C, YPD. The gist of the method: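 Gene amplicons from the start population and from each of six end populations were read by 100-nucleotide paired-end sequencing. Those end populations came from pooled Saccharomyces cerevisiae strains carrying tRNA-Arg(CCU) gene variants at the native locus, competed in YPD at 37°C for 24 hours. Fitness relative to wild type was worked out from changes in genotype frequencies. Genotypes needed ≥ 100 starting reads, and estimates < 0.5 were set to 0.5.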
Take GUGGCCUUGGCGUAAUGGUAACGCGUCUACCUCCUCAGGAGAAGACUGCGGGUUCGAGUCCUGUACGGAACG [U3G C4G G6C C29A A36C C62U]: the yeast fitness is at most 0.5. With GUGCCGUUGGCGUAAUGGUAACGCGUCUCCCUCCUAAGGAGAGGACAGAGGGUUCGAGUCCCGUACGGAACG [U3G A43G U47A C49A], the yeast fitness came out at 0.535. In the case of GUGCCGUUGGCGUAAUGGUAACGCGUCUCCCUCCUAAGGAGAUGACUGCGGGUUCGAGUCCCGUACGGAACG [U3G A43U], the yeast fitness amounted to 1.08. The value for GUGCCGUUGGCGUAAUGGUAACGCGUCUCCCUCCUAAGGAGAGGUCUGCGGGUUCGAGUCCCGUACGGAACG [U3G A43G A45U] was 0.539; that for GUGCGGUUGACGUAAUGGUAACGCGUCUCAGUCCUAAGGAGAAGACGGAGGGUUCGAGUUCCGUACAGAACG [U3G C5G G10A C30A C31G U47G C49A C60U G67A] was at most 0.5. Regarding GUGCCGUUGGCGUAAUGGUAACGCGUCUCCCUCCUAAGGAGAAGACUGCGGGUUCGAGUCCCGUACGGAUCG [U3G A70U], the yeast fitness turned out to be 0.831. GUGACGUUGGCAUAAUGGUAACGCGUCUAGCUCCUAAGGAGAAGACUGCGGGUUCGAGUCCAGUACGGCACG [U3G C4A G12A C29A C30G C62A A69C]: the yeast fitness is at most 0.5.

Turning to GUGCCGUUGGCGUAAUGGUAACGCGUCUCCCUCCUAAGGAGAUGACUGCGGGCACGCGUCCCGUCCGGAACG [U3G A43U U53C U54A A57C A65C], the yeast fitness was at most 0.5. As for GUGCGGUUGGCGUAAUGGCAACGCGUCUCCCUCCUAAGGAGAAGACUGCGGGUUCGAGUCCCGUACGGAACG [U3G C5G U19C], the yeast fitness is at most 0.5. As for GUGCAGUUGGCGUAAUGGUGACGCGUCUCCCUCCUAAGGAGAAGACUGCGGGUUCGAGUCCCGUACGGAUCG [U3G C5A A20G A70U], the yeast fitness is at most 0.5. For GUGUCGUUGGCGUUUUGGUCACGCGUCUCCCUGCUAAGGUGAAGACUGCGGGUUCGAGUCGCGUACGGAACG [U3G C4U A14U A15U A20C C33G A40U C61G], the yeast fitness is 0.577.

For the variant GUGCCGUUGGCGUAAUGGUAACGCGUCUCCCUCCUAAGGAGAAGGCUGGGGGUUCGAGUCCCGUACGGAACG [U3G A45G C49G], the yeast fitness was 0.633. The value for GUGGCGUUGGCGUAAUGGUAAUGCGUCUUCCUCCUAAGGAGAAGACUGCGGGUUCGAGUCCCGUGCGGAACG [U3G C4G C22U C29U A65G] was at most 0.5. For GUGCCGUUGGCGUAAUGGUAACGCGUCUCCCUCCUAAGGAGAAGCCUGCGGGUUCGAGUCCCGUACGGUACG [U3G A45C A69U] the value was 1.08; for GUGCGGUUGGCGUAAUGGCAACGCGUCUCCCUCCUAAGGAGAAGACAGCGGGUUAGAGUCCCGUACGAAACG [U3G C5G U19C U47A C55A G68A], at most 0.5; for GUGCCGUUGGCGUAAUGGUAACGCGUCUCCCUCCUAAGGAGACGACUACGGGUUCGAGUCCCGUACGGACCG [U3G A43C G48A A70C], 0.617. Take GUGCCGUUGGCGUAAUGGUAACGCGUCUCCCUCCUAAGGAGAAGCCUGCGGGUCCGAGUCCCGUACGGUACG [U3G A45C U54C A69U]: the yeast fitness stood at 0.793. Regarding GUGGCGUUGGCGUAAUGGUAACGCGUCUCCCUCCUAAGGAGAAGACUGGGGGUUCGAGUCCCGUACGGAACG [U3G C4G C49G], the yeast fitness was found to be 0.826. For the variant GUGGCCUUGGCGUAAUGGUAACGCGUCUACCUCCUCAGGAGAAGACUGCGGCUUCGAGUCCCGUACGGAACG [U3G C4G G6C C29A A36C G52C], the yeast fitness is at most 0.5.

In the case of GUGCUGUUGGCGUAAUGGUAACGCGUCUCCAUCCUAAGGAGAAGACUGCGGGUUCGAGUCCCGUUCGGAACG [U3G C5U C31A A65U], the yeast fitness is at most 0.5. As for GUGGCCUUGGCGUAAUGGUAACGCGUCUACCUCCUCAGGAGAAGACUGCGGCUUCGAGUCCCGCACGGAACG [U3G C4G G6C C29A A36C G52C U64C], the yeast fitness is at most 0.5. Take GUGCCGUUGGCGUAAUGGUAACGCGUCUCCCUCCUAAGGAGAAGACUGCGGGUUCGAGUCCCGUGCGGAACG [U3G A65G]: the yeast fitness was 1.1. Turning to GUGCCGUUGGCGUAAUGGUAACGCGUCUCCCUCCUAAGGAGAGGACUGCGGGUUAGAGUCCCGUACGGAACG [U3G A43G C55A], the yeast fitness amounted to 0.536. Regarding GUGACGUUAGCGUAAUGGUAACGCGUCUCCCUCCUAAGGAGAAGACUGCGGGUUCGAGUCCCGAACGGAACG [U3G C4A G9A U64A], the yeast fitness is at most 0.5.

For the variant GUGACGUUGGGGUAAUGGUAACGCGUCUCCGUCCUAAGGAGAAGACUGCGGGUUCGAGUCCCGUACGGAACG [U3G C4A C11G C31G], the yeast fitness is 0.533. Consider GUGACGUUGGCGUAAUGGUAACGCGUCUCCCUCCUAAGGUGAAGACUGCGGGUUCGGGUCCUGUACGGAACG [U3G C4A A40U A57G C62U], for which the yeast fitness was at most 0.5. GUGCCGUUGGCGUAAUGGUAACGCGUCUCCCUCCUAAGGAGAAGCCUGCGGGUUCGAGUCCCGUACGGAUCG [U3G A45C A70U]: the yeast fitness came to 0.857. Regarding GUGCCGUUGGCGUAAUGGUAACGCGUCUCCCUCCUAAGGAGAAGCCUGCGGGUUCGAGUCCCGUACGGAACG [U3G A45C], the yeast fitness is 0.973.

Turning to GUGCCGUUGGCGUAAUGGUAACGCGUCUCCCUCCUAAGGAGAAGGCUGCGGGUUCGAGUCCCGUACGGAACG [U3G A45G], the yeast fitness is 1.

On to GUGCUGUUGGCGUAAUGGUAACGCGUCUCCCUCCUAAGGAGAAGACUGCGGGUUCGAGUCCAGUACGGAACG [U3G C5U C62A], for which the yeast fitness is at most 0.5. For the variant GUGUCGUUGGCGUAAUGGUAACGCGUCUCCCUCCAAAGGAGAAGACUGCGGGUUCGAAUCCCGUACUGAACG [U3G C4U U35A G58A G67U], the yeast fitness was at most 0.5. Take GUGACGUUGGCGUAAUGGUAACGCGUCUCCCUCCUAAGGUGAAGACUGCGGGUCCGAGUCCCGUACGGAACG [U3G C4A A40U U54C]: the yeast fitness is at most 0.5. As for GUGUCGUUGGCGUAGUGGUAACGGGUCUCCCUCCUAAGGAGAAGACUGCGGGUUUGAGUCCCGUACGGAACG [U3G C4U A15G C24G C55U], the yeast fitness is at most 0.5.

As for GUGACGUUGGCGUAAUGGUAACGCGUCUCCCUCCUAAGGUGAAGACUGCGGGUUCGAGUCCCGUACGGAACG [U3G C4A A40U], the yeast fitness was 0.547. For GUGCCGUUGGCGUAAUGGUAACGCGUCUCCCUCCUAAGGAGAAGACUGCGGGUUCGGGUCCCGUACGGAACG [U3G A57G] the value was 0.908.

Consider GUGGCCUUGGCGUAAUGGUAACGCGUCUACCUCCUCAGGAGAAGACUGCGGCUUCAAGUCCCGUACGGAACG [U3G C4G G6C C29A A36C G52C G56A], for which the yeast fitness was at most 0.5. As to GUGCAGUUGGCGUAAUGGUAACGCGUCUCCCUCCUAAGGAGAAGACUGCGGGUUCGAGUCCCGUACGGAACG [U3G C5A], the yeast fitness worked out at 0.779. GUGCCGUUGGCGUAAUGGUAACGCGUCUCCCUCCUAAGGAGAAGACUGCGGGUUCGAGUCCCGUACGGUACG [U3G A69U]: the yeast fitness came out at 0.924.
